N-glyco inh: blocks N-linked glycosylation in D54 reporter cells; reporter increase, % at 12.5 µM; 360,000 tested, 0.23% active; D54 ERlucT glycosylation luciferase reporter, 24 h; percent of 100 nM tunicamycin response;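 active = mean luciferase reporter signal, scaled so untreated is 0 and the glycosylation-blocking control 100, at or above a set limit in every replicate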;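 also: luciferase carries N-glycosylation sites so blocking glycosylation raises the light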
ALR H2O2 inh: inhibitors of human sulfhydryl oxidase ALR | P55789 | purified ALR, DTT oxidation, H2O2 HRP-luminol luminescence | inhibition, % (no concentration beside the values) | 290,000 tested, 3.8% active | AID 485317;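 active = mean replicate inhibition above about 79%, with every replicate also reaching it, limit read from the data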
Target sequence (P55789 whole entry, looked up): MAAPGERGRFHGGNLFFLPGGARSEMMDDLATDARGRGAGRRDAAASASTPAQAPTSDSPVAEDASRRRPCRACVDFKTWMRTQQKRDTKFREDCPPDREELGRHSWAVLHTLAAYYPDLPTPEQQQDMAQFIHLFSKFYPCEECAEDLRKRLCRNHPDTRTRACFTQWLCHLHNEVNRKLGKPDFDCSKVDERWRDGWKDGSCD
T cell HTS: modulates CD8 T cell binding to vesicles. 330,000 tested, 0.068% active. response (vesicle binding), % at 7 µM. 2C CD8+ T cell-vesicle binding, flow cytometry; hits give low values;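 active = response, share of CD8 T cells binding vesicles, and their 90th percentile fluorescence all below set limits, cut at about 80% in these data, passing the limit was not always enough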;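 also: values below 100% mean blocked vesicle binding to the CD8+ T cells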
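Test system: purified 2C TCR transgenic mouse naive CD8+ T cells. Probe or stimulus: QL9-peptide-loaded Drosophila micro-vesicles bearing Ld, ICAM-1 and B7-1. Incubation: binding step 1.5 h, 37 °C, antibody labelling 20 min, ice. Measured by: flow cytometry of vesicle-bound cells.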
A number is an active result; 0 = inactive; - = no result given. This is one part of a sample in which hits are shown more often than they occur.

SMILES | N-glyco inh | ALR H2O2 inh | T cell HTS
COC(=O)C1=C(c2cccc(C#N)c2)C[C@@H]2CC[C@H]1N2C(=O)NC1CCCCC1 | 0 | 0 | 0
COC(=O)C1=C(c2ccc(F)cc2F)C[C@@H]2CC[C@H]1N2C(=O)N1CCC(C)CC1 | 0 | 0 | 0
CN1CCc2nc(SCc3cccc(Br)c3)c(C#N)cc2C1 | 0 | 98.9 | 0
COC(=O)C1=C(c2ccc3ccccc3c2)C[C@@H]2CC[C@H]1N2C(=O)N1CCOCC1 | 0 | 0 | 0
C=C1C2C[C@@]3([C@@H]1O)[C@@H](C[C@@H]2O)[C@@]12C4[C@@H]3C[C@@H]1[C@@](C)(CC[C@@H]2O)CN4CC | 0 | 0 | 0
C[C@]12CCC3C(CC[C@@H]4[C@H]5O[C@H]5CC[C@]34C)C1CC[C@@H]2O (some centres not stated) | 0 | - | -
Cc1ccc(-n2c(=S)[nH]c3ccc(C)cc3c2=O)cc1 | 0 | - | -
CCCCN1C(=O)/C(=C/c2ccc(N3CCCCCC3)cc2)C(=O)NC1=S | - | 0 | 0
COc1ccc(/C=N\N=C(N)N)cc1 | 0 | 0 | 0
CC(C)(C)N1C(=O)NC(=O)/C(=C\c2ccc3c(c2)CCN3CCCCl)C1=O | 0 | 90.2 | 0
CCCCCn1c(=O)c(C(=O)NC(C)c2ccccc2)c(O)c2ccccc21 (configuration not stated) | 0 | 0 | 0
CCCN1CCc2cccc3c2[C@H]1Cc1ccc(O)c(O)c1-3 | 0 | 98.8 | 0
COC(=O)C1=C(c2ccc(C(C)=O)cc2)C[C@@H]2CC[C@H]1N2C(=O)NCC1CC1 | 0 | 0 | 0
COc1cc(OC)cc(-n2nc(C(=O)N3CCC4(CC3)OCCO4)c3ccccc3c2=O)c1 | 0 | - | 0
COC(=O)c1ccccc1OP1(=O)COc2ccccc2OC1 | 0 | 99.2 | 0
C=CCN1C(=O)/C(=C/c2ccc3c(c2)CCCN3CCC)C(=O)NC1=S | 0 | 99.1 | 0
COc1ccc(/C=C2\C(=O)NC(=S)N(C)C2=O)cc1C | 0 | 0 | 0
COc1ccccc1N1C(=O)NC(=O)/C(=C/c2ccc3c(c2)Cc2ccccc2-3)C1=O | 0 | 0 | 0
O=[N+]([O-])c1ccc(O)c([N+](=O)[O-])c1 | 0 | 0 | 0
CCN1C(=O)/C(=C/c2ccc3c(c2)CCN3CCCCl)C(=O)NC1=S | 0 | 98.1 | 0
COC(=O)C1=C(c2cccc(OCc3ccccc3)c2)C[C@@H]2CC[C@H]1N2C(=O)NCc1ccc(Cl)cc1 | 0 | 0 | 0
CC[C@H](C)[C@@H]1NC(=O)CNC(=O)c2csc(n2)[C@H](C(C)(C)O)OC(=O)C(C)(C)[C@H](CCCC(C)(Cl)Cl)OC(=O)c2csc1n2 | 0 | - | -
Cc1cc(C=C2C(=O)N(C)C(=O)N(C)C2=O)c(C)n1-c1ccccc1 | 0 | 0 | 0
CCCCn1c(=O)c(C(=O)NCc2ccncc2)c(O)c2ccccc21 | 0 | 0 | 77.7
COC1C(O)C(C)OC(OC2C(Oc3cccc4c(O)c5c(=O)oc6ccc(C)c7c(=O)oc(c34)c5c67)OC(C)C(O)C2O)C1O (configuration not stated) | 42.9 | - | -
SMILES | N-glyco inh | ALR H2O2 inh | T cell HTS
C=C1C(=O)OC2CC(C)C3C=CC(=O)C3(C)C(O)C12 (configuration not stated) | 0 | - | -
C[N+](C)(C)CC1CCCC1=O (configuration not stated) | 0 | - | -
CC/C(=N\NC(=S)Nc1ccccc1)c1c(O)[nH]c(=O)[nH]c1=O | 0 | 99.2 | 0
COC(=O)C1=C(c2ccc(OC(F)(F)F)cc2)C[C@@H]2CC[C@H]1N2C(=O)NCCCOC(C)C | 0 | 0 | 0
CC12CC[C@H]3[C@@H](CCC4(O)C[C@H](O)CCC34/C=N/NC(=O)Cc3ccccc3)C1(O)CCC2C1=CC(=O)OC1 (some centres not stated) | 0 | 0 | 0
COC(=O)C1=C(c2cc3ccccc3o2)C[C@@H]2CC[C@H]1N2C(=O)N1CCOCC1 | 36.3 | 0 | 0
CN1C(=O)C(=Cc2sc(=O)n(-c3ccccc3)c2N(C)C)C(=O)N(C)C1=O | 29.3 | 0 | 0
O=C1NC(=S)N(C2CC2)C(=O)/C1=C/c1ccc2c(c1)CCN2CCCCl | 0 | 97.9 | 0
COc1ccc(C(=O)OC2CC3CCC(C2)[N+]3(C)[O-])cc1OC (configuration not stated) | 0 | 0 | 0
CCC(=NC1CCN(Cc2ccccc2)CC1)c1c(O)[nH]c(=O)[nH]c1=O | 0 | 0 | 0
CCCCn1c(=O)c(C(=O)NCc2ccccc2)c(O)c2ccccc21 | 0 | 0 | 0
NC(N)=N/N=C/c1ccc(N(c2ccccc2)c2ccccc2)cc1 | 0 | 93.7 | 0
O=[N+]([O-])c1cc(O)c(O)c([N+](=O)[O-])c1 | 0 | 91.7 | 0
CN1CCC(O)(c2cccs2)C(C(=O)c2cccs2)C1 (configuration not stated) | 0 | 0 | 0
CN1CCCC2c3ccccc3CCC21 (configuration not stated) | 0 | - | -
COc1cc(C(=O)OC2C[C@H]3CC[C@@H](C2)N3C)ccc1O (some centres not stated) | 0 | 0 | 0
C=C1C(=O)O[C@@H]2C[C@@H](C)[C@@H]3C4OC4C(=O)[C@@]3(C)[C@@H](O)[C@H]12 (some centres not stated) | 0 | 97.6 | 0
CCN1CCN(CC(c2ccccc2)c2ccccc2)CC1 | 0 | 0 | 0
COc1cccc(-n2nc(C(=O)N3CCC4(CC3)OCCO4)c3ccccc3c2=O)c1 | 0 | 93.7 | 0
CN(C)P(=O)(N(C)C)N1CC1 | 0 | - | -
NC(=Nc1ccccc1)NN=Cc1c[nH]c2ccccc12 | 0 | - | -
C=C1C(=O)[C@@]23C[C@H]4[C@@H]5[C@@]6(C)CCC[C@@]57[C@@H]2[C@@H](O)[C@@H]1C[C@H]3[C@H]7N4C6 | 0 | 0 | 0
CSc1ncc(/C=C2/C(=O)NC(=O)N(C3CCCCC3)C2=O)cn1 | 0 | 0 | 0
CN(C)Cc1c[nH]c2cc([N+](=O)[O-])ccc12 | 0 | - | -
COc1cc(C(=O)OC2C[C@H]3CC[C@@H](C2)N3)ccc1O (some centres not stated) | 0 | 83.7 | 0
SMILES | N-glyco inh | ALR H2O2 inh | T cell HTS
C=CCN1CC[C@]23c4c5ccc(O)c4OC2C(O)CC[C@@]3(O)[C@H]1C5 (some centres not stated) | 0 | - | 0
COc1ccc2c(c1O)-c1c(OC)c(OC)cc3c1[C@H](C2)N(C)CC3 | 0 | 0 | 0
O=P1(Nc2ccc(F)cc2)COc2ccccc2OC1 | 0 | 0 | 0
O=C(c1ccccc1)C(CN1CCCC1)c1ccccc1 (configuration not stated) | 0 | 97.2 | 0
COC(=O)C1=C(c2cccc(OCc3ccccc3)c2)C[C@@H]2CC[C@H]1N2C(=O)NCc1cccc(C(F)(F)F)c1 | 0 | 0 | 0
Brc1ccc(Oc2cc(Br)c(Br)cc2Br)c(Br)c1 | 0 | 0 | 0
C=CCN(CC=C)C(=O)CCN1CC1C (configuration not stated) | 0 | - | -
C=C(C)[C@@H]1[C@H]2OC(=O)[C@H]1[C@]1(O)C[C@H]3O[C@]34C(=O)O[C@H]2[C@]14C | 0 | - | -
C[C@]12CC[C@H](O)CC1=CCC1C2CC[C@@]2(C)C1C[C@@H]1CC(=O)O[C@@H]12 (some centres not stated) | 0 | 0 | 0
CC12CC[C@H]3[C@@H](CCC4(O)C[C@H](O)CCC34/C=N/NC(=O)c3ccccc3[N+](=O)[O-])C1(O)CCC2C1=CC(=O)OC1 (some centres not stated) | 29.6 | 0 | 0

Screens (PubChem)
